Assays:
[1] = Antiproliferative activity against human MCF7/ADR cells after 96 hrs by MTT assay; format: functional; conditions: NCI/ADR-RES
Procedure, shortened: (§1)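 MTT: cells seeded at 1.5-4.0 × 10^4 cells/mL and incubated overnight at 37 C, then exposed to 5-9 concentrations (DMSO stocks diluted in growth medium; final DMSO ≤0.5%) for 96 h. MTT added at 0.5 mg/mL for a further 4 h at 37 C and the formazan dissolved. Inhibition calculated relative to control; GI50 estimated by curve fitting; 3-5 repeats, mean ± SD.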

[2] = system: NCI/ADR-RES; test: Selectivity index, ratio of GI50 for human MCF7 cells to GI50 for human MCF7/ADR cells; format: functional
[3] = system: MCF7; test: Antiproliferative activity against human MCF7 cells after 96 hrs by MTT assay; format: functional; conditions: MCF7, 96 h; procedure, shortened: as §1
[4] = biological target: T1, MDR1 (ABCB1) (Homo sapiens, UniProt P08183); test: Activity at MDR1 (unknown origin) expressed in MDCK cells assessed as permeability across apical to basolateral after 90 mins by LC-MS/MS analysis; format: ADME, cell-based
[5] = biological target: T1, MDR1 (ABCB1); test: Activity at MDR1 (unknown origin) expressed in MDCK cells assessed as efflux ratio of permeability across basolateral to apical side over apical to basolateral side; format: ADME, cell-based
[6] = Permeability across apical to basolateral side in MDCK cells after 90 mins by LC-MS/MS analysis; format: ADME, cell-based, Canis lupus familiaris; conditions: dog
Procedure, shortened: (§2)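 Wild-type MDCK cells on Transwell filters. Transport was run in HBSS pH 7.4 at 37 °C in A-B and B-A directions, and plates were separated after 90 min incubation. Efflux ratio is Papp(B-A)/Papp(A-B). Papp is reported as "<" when receiver concentrations were below the quantitation limit.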

[7] = biological target: T1, MDR1 (ABCB1); test: Activity at MDR1 (unknown origin) expressed in MDCK cells assessed as permeability across basolateral to apical after 90 mins by LC-MS/MS analysis; format: ADME, cell-based
[8] = Efflux ratio of permeability across basolateral to apical side over apical to basolateral side in MDCK cells; format: ADME, cell-based, Canis lupus familiaris; conditions: dog; procedure, shortened: as §2
[9] = Permeability across basolateral to apical side in MDCK cells after 90 mins by LC-MS/MS analysis; format: ADME, cell-based, Canis lupus familiaris; conditions: dog; procedure, shortened: as §2

T1 sequence (P08183 whole entry): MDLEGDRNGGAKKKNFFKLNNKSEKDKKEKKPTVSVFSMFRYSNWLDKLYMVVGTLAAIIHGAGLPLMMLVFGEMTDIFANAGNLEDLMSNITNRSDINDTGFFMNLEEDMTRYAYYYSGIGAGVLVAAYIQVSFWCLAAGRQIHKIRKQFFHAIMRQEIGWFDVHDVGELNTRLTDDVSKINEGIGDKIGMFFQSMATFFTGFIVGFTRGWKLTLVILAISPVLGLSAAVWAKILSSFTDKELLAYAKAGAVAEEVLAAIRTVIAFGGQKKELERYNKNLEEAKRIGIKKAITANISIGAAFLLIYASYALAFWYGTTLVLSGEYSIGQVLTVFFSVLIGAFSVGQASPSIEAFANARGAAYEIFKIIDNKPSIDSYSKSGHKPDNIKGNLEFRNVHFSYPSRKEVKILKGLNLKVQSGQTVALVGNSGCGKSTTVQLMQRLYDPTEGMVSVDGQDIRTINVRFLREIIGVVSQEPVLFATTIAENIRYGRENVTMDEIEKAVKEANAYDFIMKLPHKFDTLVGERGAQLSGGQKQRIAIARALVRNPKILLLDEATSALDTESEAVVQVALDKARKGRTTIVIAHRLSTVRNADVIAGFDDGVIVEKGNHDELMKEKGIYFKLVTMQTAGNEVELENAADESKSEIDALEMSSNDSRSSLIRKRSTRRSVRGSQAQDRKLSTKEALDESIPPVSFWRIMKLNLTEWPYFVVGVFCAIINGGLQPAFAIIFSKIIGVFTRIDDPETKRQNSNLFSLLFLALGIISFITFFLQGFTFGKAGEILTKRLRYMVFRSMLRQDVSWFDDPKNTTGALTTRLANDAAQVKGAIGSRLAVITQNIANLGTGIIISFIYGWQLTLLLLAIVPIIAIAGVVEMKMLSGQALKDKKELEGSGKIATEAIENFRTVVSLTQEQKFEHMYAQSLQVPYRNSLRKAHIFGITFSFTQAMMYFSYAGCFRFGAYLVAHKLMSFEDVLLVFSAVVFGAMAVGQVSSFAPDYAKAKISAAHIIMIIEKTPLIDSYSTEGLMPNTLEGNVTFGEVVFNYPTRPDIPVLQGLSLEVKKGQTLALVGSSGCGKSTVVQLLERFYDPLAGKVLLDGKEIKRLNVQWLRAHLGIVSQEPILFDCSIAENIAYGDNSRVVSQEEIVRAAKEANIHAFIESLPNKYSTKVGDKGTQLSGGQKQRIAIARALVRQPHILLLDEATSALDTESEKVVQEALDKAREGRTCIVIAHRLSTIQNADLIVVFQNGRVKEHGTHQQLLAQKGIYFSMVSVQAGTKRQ

Papp A→B at 1.5 h [4]	efflux ratio [5]	Papp A→B at 1.5 h [6]	Papp B→A at 1.5 h [7]	efflux ratio [8]	Papp B→A at 1.5 h [9]	SMILES	GI50 [1]	RatioGI50 [2]	GI50 [3]
–	–	–	–	–	–	C[C@H]1[C@@H](Oc2ccc(/C=C/C(=O)N3CCN(c4ccccc4)CC3)cc2)O[C@@H]2O[C@@]3(C)CC[C@H]4[C@H](C)CC[C@@H]1[C@@]24OO3	51 nM	2.16	110 nM
22.2 ×10⁻⁶ cm/s	1.07	24.3 ×10⁻⁶ cm/s	23.7 ×10⁻⁶ cm/s	0.76	18.5 ×10⁻⁶ cm/s	COCCc1ccc(OCC(O)CNC(C)C)cc1 (configuration not stated) [METOPROLOL]	–	–	–
–	–	–	–	–	–	C[C@H]1[C@@H](Oc2ccc(/C=C/C(=O)N3CCN(c4ccccn4)CC3)cc2)O[C@@H]2O[C@@]3(C)CC[C@H]4[C@H](C)CC[C@@H]1[C@@]24OO3	110 nM	2.64	290 nM
–	–	–	–	–	–	COc1ccccc1N1CCN(C(=O)/C=C/c2ccc(O[C@H]3O[C@@H]4O[C@@]5(C)CC[C@H]6[C@H](C)CC[C@@H]([C@H]3C)[C@@]46OO5)cc2)CC1	31 nM	4.52	140 nM
4.37 ×10⁻⁶ cm/s	7.81	9.98 ×10⁻⁶ cm/s	34.1 ×10⁻⁶ cm/s	2.34	23.4 ×10⁻⁶ cm/s	C=C[C@H]1C[N@@]2CC[C@H]1C[C@@H]2[C@@H](O)c1ccnc2ccc(OC)cc12 [QUINIDINE]	–	–	–
–	–	–	–	–	–	COc1ccccc1N1CCN(Cc2ccc(O[C@H]3O[C@@H]4O[C@@]5(C)CC[C@H]6[C@H](C)CC[C@@H]([C@H]3C)[C@@]46OO5)cc2)CC1	150 nM	3.87	580 nM
–	–	–	–	–	–	C[C@H]1[C@@H](Oc2ccc(CC(=O)N3CCN(c4ccccn4)CC3)cc2)O[C@@H]2O[C@@]3(C)CC[C@H]4[C@H](C)CC[C@@H]1[C@@]24OO3	80 nM	12	960 nM
–	–	–	–	–	–	C[C@H]1[C@@H](Oc2ccc(/C=C/C(=O)N3CCN(c4ccc(F)cc4)CC3)cc2)O[C@@H]2O[C@@]3(C)CC[C@H]4[C@H](C)CC[C@@H]1[C@@]24OO3	38 nM	8.57	270 nM
28 ×10⁻⁶ cm/s	0.89	31.4 ×10⁻⁶ cm/s	24.9 ×10⁻⁶ cm/s	0.8	25.1 ×10⁻⁶ cm/s	C[C@H]1[C@@H](O)O[C@@H]2O[C@@]3(C)CC[C@H]4[C@H](C)CC[C@@H]1[C@@]24OO3 [ARTENIMOL]	3320 nM	10	33200 nM
–	–	–	–	–	–	C[C@H]1[C@@H](Oc2ccc(C(=O)N3CCN(c4ccccc4)CC3)cc2)O[C@@H]2O[C@@]3(C)CC[C@H]4[C@H](C)CC[C@@H]1[C@@]24OO3	75 nM	1.33	100 nM

From ChEMBL document CHEMBL3751676, “Combating P-glycoprotein-mediated multidrug resistance with 10-O-phenyl dihydroartemisinin ethers in MCF-7 cells” (Eur J Med Chem, 2016)
